We go through 29 compounds from ChEMBL document CHEMBL3124932, “Design, synthesis and evaluation of genistein-O-alkylbenzylamines as potential multifunctional agents for the treatment of Alzheimer's disease” (Eur J Med Chem, 2014).

As usually defined, the inhibition is the relative decrease from the control value, in per cent. One may read the IC50 as the concentration at which inhibition is half-maximal.

The nature of test [1]: Antioxidant activity assessed as trolox equivalent of APPH-induced radical scavenging activity at 1 to 10 uM preincubated for 15 mins followed by AAPH challenge measured every minute for 90 minutes by ORAC fluorescence assay. Type of test: functional. The essentials:
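ORAC-FL in phosphate buffer pH 7.4. Samples (1–10 µM) preincubated with fluorescein (150 nM final) 15 min at 37 °C, then AAPH (12 mM final) added. Fluorescence (ex 485/em 535 nm) read each minute for 90 min. Net AUC over blank converted to Trolox equivalents using a 1–8 µM Trolox curve. Duplicates, at least 3 independent assays.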

The target in test [2] is Butyrylcholinesterase (Rattus norvegicus) (UniProt Q9JKC1). Nature of the test: Inhibition of rat serum BuChE using butyrylthiocholine iodide as substrate at 50 uM after 15 mins by Ellman's method. The method, boiled down:
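Modified Ellman assay in phosphate buffer pH 7.4. Enzyme sources: AChE from 5% rat cortex homogenate, preincubated 5 min with iso-OMPA to block BuChE; BuChE from 25% rat serum. Substrates were acetylthiocholine or butyrylthiocholine iodide. Compounds incubated 15 min at 37 °C, then DTNB added; A405 read. IC50 derived; triplicate, 3 independent experiments; "no active" means under 5% inhibition at 50 µM.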

Test [3] deals with T1, Acetylcholinesterase (Rattus norvegicus, UniProt P37136).
T1 sequence (P37136 whole entry): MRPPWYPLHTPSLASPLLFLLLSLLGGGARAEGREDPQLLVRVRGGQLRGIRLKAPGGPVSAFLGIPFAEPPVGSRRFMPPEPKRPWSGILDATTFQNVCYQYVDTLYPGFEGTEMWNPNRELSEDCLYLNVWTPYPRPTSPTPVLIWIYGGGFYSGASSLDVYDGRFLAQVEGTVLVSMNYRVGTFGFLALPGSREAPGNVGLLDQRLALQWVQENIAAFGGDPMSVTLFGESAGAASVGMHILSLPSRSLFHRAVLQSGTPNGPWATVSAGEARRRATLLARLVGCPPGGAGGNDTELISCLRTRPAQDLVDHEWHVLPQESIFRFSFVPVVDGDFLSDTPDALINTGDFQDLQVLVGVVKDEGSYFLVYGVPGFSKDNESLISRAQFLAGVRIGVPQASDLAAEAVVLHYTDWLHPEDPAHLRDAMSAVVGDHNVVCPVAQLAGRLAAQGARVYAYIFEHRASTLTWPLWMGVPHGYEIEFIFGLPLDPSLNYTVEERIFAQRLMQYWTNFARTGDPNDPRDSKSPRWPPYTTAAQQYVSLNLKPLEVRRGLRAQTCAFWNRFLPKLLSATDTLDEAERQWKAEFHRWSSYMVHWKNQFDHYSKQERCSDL
Nature of the test: Inhibition of rat cortex homogenate AchE using acetylthiocholine iodide as substrate after 15 mins by Ellman's method.

Test [4] deals with Mus musculus. Description: Cognition enhancing effect against scopolamine-induced memory deficit in po dosed Kunming mouse assessed as increase in latency time administered 1 hr before training followed by scopolamine challenge for 7 days measured after 24 hrs by step-down passive avoidance test. Type of test: functional, organism-based. The essentials: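 Kunming mice, six weeks old, 18–22 g, either sex, n=10 per group. Oral dosing at 2, 6, 18 or 3, 9, 27 mg/kg in vegetable oil, 1 h before training; vehicle as negative control. Scopolamine (3 mg/kg i.p., in saline) given 30 min later. Behavioural testing after 7 days of treatment. Step-down training used a 0.5 mA, 2 s foot shock. Latency measured 24 h later, cut-off 300 s; mean ± SEM.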

In test [5] the target is Amyloid-beta precursor protein (Homo sapiens) (UniProt P05067). Nature of the test: Induction of amyloid beta (1 to 42) (unknown origin) disaggregation assessed as reduction of Cu2+-induced amyloid beta fibril formation at 25 uM after 24 hrs by thioflavin T fluorescence method. Set-up: scale not given: the % may be the effect or the level left. The essentials:
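Aβ1-42 (25 µM final, HFIP-pretreated) and Cu2+ (25 µM) in HEPES pH 6.6 with 150 mM NaCl, incubated 24 h at 37 °C. Test compound (25 µM final) then added for a further 24 h at 37 °C, wells sealed. Read by ThT in glycine-NaOH pH 8.5 (ex 446/em 490 nm). DMSO 12.5% final; triplicate.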

For test [6] the target is unchanged. Description: Inhibition of Cu2+-induced amyloid beta (1 to 42) (unknown origin) aggregation at 25 uM after 24 hrs by thioflavin T fluorescence method. The method, boiled down: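 Aβ1-42 (25 µM final, HFIP-pretreated) with an equimolar amount of Cu2+ (25 µM) in HEPES pH 6.6 with 150 mM NaCl. Incubated with or without compound (10–35 µM final) 24 h at 37 °C. ThT in glycine-NaOH pH 8.5 added, fluorescence ex 446/em 490 nm. DMSO 12.5% final. Percent inhibition relative to no-inhibitor wells; triplicate, mean of 3 independent experiments.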

Test [7] shares this target. Description: Inhibition of self-induced amyloid beta (1 to 42) (unknown origin) aggregation at 25 uM after 24 hrs by thioflavin T fluorescence method. The method, boiled down: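 HFIP-pretreated Aβ1-42 (25 µM final) incubated with compound (10–50 µM) in 50 mM phosphate pH 7.4 for 24 h at 37 °C, wells sealed. ThT in glycine-NaOH pH 8.5 added; fluorescence ex 446/em 490 nm. DMSO 12.5% final. Percent inhibition relative to peptide without inhibitor; triplicate, mean of 3 independent experiments.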

For test [8], the target named is Acetylcholinesterase (Homo sapiens, UniProt P22303). Nature of the test: Inhibition of human erythrocytes AchE using acetylthiocholine iodide as substrate after 15 mins by Ellman's method. (In Ellman's method for cholinesterases, released thiocholine reacts with DTNB.)
Chain of Acetylcholinesterase (Homo sapiens, UniProt P22303) (P22303 whole entry): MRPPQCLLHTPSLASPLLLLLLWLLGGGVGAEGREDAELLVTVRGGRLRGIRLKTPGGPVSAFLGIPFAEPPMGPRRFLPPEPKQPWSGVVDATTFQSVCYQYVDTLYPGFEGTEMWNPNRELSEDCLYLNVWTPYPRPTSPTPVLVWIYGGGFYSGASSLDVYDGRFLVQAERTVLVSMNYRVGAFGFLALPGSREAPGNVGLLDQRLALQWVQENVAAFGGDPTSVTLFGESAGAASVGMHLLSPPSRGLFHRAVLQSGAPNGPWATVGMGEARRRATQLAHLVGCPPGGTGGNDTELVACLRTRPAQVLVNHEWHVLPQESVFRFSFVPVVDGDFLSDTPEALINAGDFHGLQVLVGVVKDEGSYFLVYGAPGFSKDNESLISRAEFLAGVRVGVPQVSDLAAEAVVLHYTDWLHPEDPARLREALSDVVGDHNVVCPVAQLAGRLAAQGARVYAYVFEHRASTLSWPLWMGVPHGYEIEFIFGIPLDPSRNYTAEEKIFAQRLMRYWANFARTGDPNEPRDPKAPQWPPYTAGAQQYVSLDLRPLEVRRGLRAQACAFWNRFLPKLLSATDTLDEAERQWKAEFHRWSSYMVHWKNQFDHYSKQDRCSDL
In test [9] the target is Acetylcholinesterase (Electrophorus electricus, UniProt O42275). Nature of the test: Inhibition of electric eel AchE using acetylthiocholine iodide as substrate after 15 mins by Ellman's method.
Chain of Acetylcholinesterase (Electrophorus electricus, UniProt O42275) (O42275 whole entry): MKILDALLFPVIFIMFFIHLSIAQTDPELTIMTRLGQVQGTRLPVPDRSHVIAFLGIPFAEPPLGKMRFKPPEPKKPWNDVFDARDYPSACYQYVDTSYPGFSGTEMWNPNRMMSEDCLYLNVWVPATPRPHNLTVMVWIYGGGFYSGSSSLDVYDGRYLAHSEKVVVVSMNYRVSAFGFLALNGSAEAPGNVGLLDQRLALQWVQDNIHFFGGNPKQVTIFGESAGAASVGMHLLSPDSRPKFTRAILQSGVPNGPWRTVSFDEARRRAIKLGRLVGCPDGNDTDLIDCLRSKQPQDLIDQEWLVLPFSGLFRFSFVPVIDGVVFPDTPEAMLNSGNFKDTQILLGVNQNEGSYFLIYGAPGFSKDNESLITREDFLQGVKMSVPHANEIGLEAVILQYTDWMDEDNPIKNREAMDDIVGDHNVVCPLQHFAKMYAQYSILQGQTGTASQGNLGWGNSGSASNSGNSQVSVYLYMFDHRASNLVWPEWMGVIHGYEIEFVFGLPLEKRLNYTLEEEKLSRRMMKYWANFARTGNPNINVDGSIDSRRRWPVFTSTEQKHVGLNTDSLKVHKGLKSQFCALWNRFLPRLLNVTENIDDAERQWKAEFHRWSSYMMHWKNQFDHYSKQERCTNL
Test [10] deals with Mus musculus. Description: Cognition enhancing effect against scopolamine-induced memory deficit in Kunming mouse assessed as increase in latency time at 5 mg/kg, po administered 1 hr before training followed by scopolamine challenge for 7 days measured after 24 hrs by step-down passive avoidance test. The test is classed as functional, organism-based. Set-up: dose 5 mg/kg. The essentials:
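Kunming mice (18–22 g, six weeks old, either sex), 10 per group. Drug in vegetable oil given orally 1 h before training, with scopolamine (3 mg/kg i.p., in 0.9% saline) 30 min later. Behavioural testing one day after 7 days of treatment. Training: 0.5 mA, 2 s foot shock on stepping down from a block. Step-down latency measured 24 h later, 300 s cut-off. Mean ± SEM.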

Activity calls are given as the source filed them.

Chain of Butyrylcholinesterase (Rattus norvegicus) (Q9JKC1 as listed by the source): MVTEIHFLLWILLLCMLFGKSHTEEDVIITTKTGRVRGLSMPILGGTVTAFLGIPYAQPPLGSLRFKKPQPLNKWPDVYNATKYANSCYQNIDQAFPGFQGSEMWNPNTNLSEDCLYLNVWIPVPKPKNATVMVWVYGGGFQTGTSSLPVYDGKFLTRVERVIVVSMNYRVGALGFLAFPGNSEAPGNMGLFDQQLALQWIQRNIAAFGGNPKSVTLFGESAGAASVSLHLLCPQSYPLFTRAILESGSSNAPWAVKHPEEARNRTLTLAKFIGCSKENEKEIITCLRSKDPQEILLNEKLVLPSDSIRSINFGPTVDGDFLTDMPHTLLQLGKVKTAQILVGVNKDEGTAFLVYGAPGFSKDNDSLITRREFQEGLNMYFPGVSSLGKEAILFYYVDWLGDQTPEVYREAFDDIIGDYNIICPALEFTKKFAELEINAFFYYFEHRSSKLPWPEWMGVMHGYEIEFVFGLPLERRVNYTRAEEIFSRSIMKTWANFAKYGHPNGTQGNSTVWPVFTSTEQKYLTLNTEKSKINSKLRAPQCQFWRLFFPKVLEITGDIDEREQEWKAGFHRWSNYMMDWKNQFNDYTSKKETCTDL
Chain of Amyloid-beta precursor protein (Homo sapiens) (P05067 whole entry): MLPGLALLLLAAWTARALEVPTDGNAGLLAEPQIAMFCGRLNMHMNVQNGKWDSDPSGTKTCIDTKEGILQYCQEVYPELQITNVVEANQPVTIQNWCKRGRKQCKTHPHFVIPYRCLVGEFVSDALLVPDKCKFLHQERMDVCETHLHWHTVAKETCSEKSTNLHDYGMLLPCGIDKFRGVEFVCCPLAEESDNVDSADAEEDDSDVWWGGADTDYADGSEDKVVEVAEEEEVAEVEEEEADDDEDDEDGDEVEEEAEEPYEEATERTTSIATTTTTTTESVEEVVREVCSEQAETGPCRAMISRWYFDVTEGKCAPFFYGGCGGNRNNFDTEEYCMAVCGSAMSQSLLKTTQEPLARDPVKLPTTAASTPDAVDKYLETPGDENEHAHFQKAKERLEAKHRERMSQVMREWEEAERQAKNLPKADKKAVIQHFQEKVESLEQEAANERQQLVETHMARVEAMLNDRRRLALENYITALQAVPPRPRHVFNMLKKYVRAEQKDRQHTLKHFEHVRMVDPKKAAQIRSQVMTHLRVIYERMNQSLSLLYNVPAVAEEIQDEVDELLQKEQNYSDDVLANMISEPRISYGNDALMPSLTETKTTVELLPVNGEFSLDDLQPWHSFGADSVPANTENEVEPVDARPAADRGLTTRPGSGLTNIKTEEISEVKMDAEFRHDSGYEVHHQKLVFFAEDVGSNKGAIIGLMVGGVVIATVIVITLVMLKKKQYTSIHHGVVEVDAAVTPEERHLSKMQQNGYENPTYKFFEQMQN

Turning to `COc1ccccc1CN(C)CCCOc1ccc(-c2coc3cc(O)cc(O)c3c2=O)cc1`, the Activity in test [1] was determined as 0.62. In addition, the inhibition in test [2] is below 5%. In [3], the concentration for half-maximal inhibition (IC50) turned out to be 37.4 µM.
For `CN(CCCCCCOc1cc(O)c2c(=O)c(-c3ccc(O)cc3)coc2c1)Cc1ccccc1` the same measures were 0.65, below 5% and 4.24 µM.
The matching figures for `COc1ccccc1CN(C)CCCCOc1cc(O)c2c(=O)c(-c3ccc(O)cc3)coc2c1`: 1.56, below 5% and 5.55 µM.
`CCN(CCCOc1cc(O)c2c(=O)c(-c3ccc(O)cc3)coc2c1)Cc1ccccc1OC`: the Activity in test [1] came to 1.02. In [2], this compound yielded an inhibition below 5%. The compound also gave a half-maximal inhibitory concentration (IC50) in test [3] of 0.47 µM.
The matching figures for `CCN(CCCOc1ccc(-c2coc3cc(O)cc(O)c3c2=O)cc1)Cc1ccccc1`: 0.58, 11.6% and 42.8 µM.
With `CCN(CCCCOc1ccc(-c2coc3cc(O)cc(O)c3c2=O)cc1)Cc1ccccc1OC`, the figures for the Activity result in [4], in test [5] and in test [1] were “Dose-dependent effect”, 39.2% and 1.1, respectively. Also, the inhibition turned out to be 71.9% in test [6], 24.6% in test [7] and 6.7% in test [2]. Further, the IC50 in test [8] was determined as 3.88 µM; in test [9] it was 15.9 µM; in [3], 1.45 µM.
In the case of `CCN(CCCCCCOc1ccc(-c2coc3cc(O)cc(O)c3c2=O)cc1)Cc1ccccc1OC`, in test [1], the Activity was determined as 0.38. In [2], this compound yielded an inhibition below 5%. In test [3], this compound showed an IC50 of 1.69 µM.
The matching figures for `CCN(CCCCOc1ccc(-c2coc3cc(OCCCCN(CC)Cc4ccccc4)cc(O)c3c2=O)cc1)Cc1ccccc1`: 0.26, 10.3% and 0.9 µM.
With `CN(CCCCOc1ccc(-c2coc3cc(O)cc(O)c3c2=O)cc1)Cc1ccccc1`, the Activity in [1] came to 0.32. Further, in [2], the inhibition amounted to 10.8%. This compound also displayed an IC50 in test [3] of 3.79 µM.
`COc1cc(/C=C/C(=O)CC(=O)/C=C/c2ccc(O)c(OC)c2)ccc1O`: the inhibition in test [6] is 64%.
With `COc1ccccc1CN(C)CCCCCCOc1cc(O)c2c(=O)c(-c3ccc(O)cc3)coc2c1`, the Activity in test [1] was determined as 2.7. The compound further yielded an inhibition in [2] below 5%. Also, the IC50 in test [3] is 3.19 µM.
The matching figures for `CCN(CCCCOc1cc(O)c2c(=O)c(-c3ccc(O)cc3)coc2c1)Cc1ccccc1OC`: 1.06, 7.7% and 0.83 µM.
For `CCN(CCCOc1ccc(-c2coc3cc(O)cc(O)c3c2=O)cc1)Cc1ccccc1OC` the same measures were 0.64, 17.6% and 16 µM.
The matching figures for `COc1ccccc1CN(C)CCCOc1cc(O)c2c(=O)c(-c3ccc(O)cc3)coc2c1`: 1.05, below 5% and 13.5 µM.
Turning to `CCN(CCCCCCOc1cc(O)c2c(=O)c(-c3ccc(O)cc3)coc2c1)Cc1ccccc1`, the Activity entry in test [4] was “Dose-dependent effect”; in test [5], 36.1%; in test [1], 1.2. Also, the figures for the inhibition in test [6], in test [7] and in [2] were 72.1%, 34.3% and below 5%, respectively. Further, the IC50 in test [8] was 5.8 µM; in [9], 4.98 µM; in test [3] it was 0.35 µM.
Consider `CCN(CCCCOc1cc(O)c2c(=O)c(-c3ccc(O)cc3)coc2c1)Cc1ccccc1`, for which the Activity in test [1] worked out at 2.4. The same compound showed an inhibition in test [2] of 10.4%. In addition, in test [3], the half-maximal inhibitory concentration (IC50) amounted to 2.42 µM.
Consider `COc1cc2c(cc1OC)C(=O)C(CC1CCN(Cc3ccccc3)CC1)C2` (configuration not stated), for which the outcome in test [10] was Active.
For `CN(CCCCCCOc1ccc(-c2coc3cc(O)cc(O)c3c2=O)cc1)Cc1ccccc1`, in test [1], the Activity was found to be 0.3. Besides, the inhibition in test [2] worked out at 7.7%. The compound also registered an IC50 in [3] of 3.54 µM.
For `CCN(CCCCCCOc1cc(O)c2c(=O)c(-c3ccc(O)cc3)coc2c1)Cc1ccccc1OC` the same measures were 0.56, below 5% and 0.53 µM.
Take `CCN(CCCCCCOc1ccc(-c2coc3cc(O)cc(O)c3c2=O)cc1)Cc1ccccc1`: the Activity in test [1] came out at 0.29. The inhibition in test [2] was below 5%. It took 38.4 µM to reach half-maximal inhibition in test [3] (IC50).
For `CN(CCCCOc1cc(O)c2c(=O)c(-c3ccc(O)cc3)coc2c1)Cc1ccccc1` the same measures were 1, 8.9% and 54.5 µM.
In the case of `CCN(CCCOc1cc(O)c2c(=O)c(-c3ccc(O)cc3)coc2c1)Cc1ccccc1`, the Activity in test [1] worked out at 1.12. In [2], the inhibition stood at 9.9%. In test [3], this compound showed an IC50 of 1.42 µM.
The matching figures for `CN(CCCOc1cc(O)c2c(=O)c(-c3ccc(O)cc3)coc2c1)Cc1ccccc1`: 0.89, 7.4% and 36.3 µM.
As to `COc1ccccc1CN(C)CCCCOc1ccc(-c2coc3cc(O)cc(O)c3c2=O)cc1`, the Activity in test [1] came to 1.1. In addition, the inhibition in test [2] is 9.7%. In addition, 5.31 µM corresponded to half-maximal inhibition in test [3] (IC50).
The matching figures for `CCN(CCCCOc1ccc(-c2coc3cc(O)cc(O)c3c2=O)cc1)Cc1ccccc1`: 0.6, below 5% and 12.8 µM.
For the compound `CN(CCCOc1ccc(-c2coc3cc(O)cc(O)c3c2=O)cc1)Cc1ccccc1`, in test [1], the Activity is 0.46. The inhibition in test [2] was below 5%. The compound further returned an IC50 in test [3] of 49.3 µM.
On to `CCN(CCCCCCOc1ccc(-c2coc3cc(OCCCCCCN(CC)Cc4ccccc4OC)cc(O)c3c2=O)cc1)Cc1ccccc1OC`, for which the Activity in test [1] was 0.13. In addition, the inhibition in test [2] came out at 11.6%. In addition, the IC50 in test [9] worked out at 3.79 µM; in [3], 0.51 µM.
With `COc1ccccc1CN(C)CCCCCCOc1ccc(-c2coc3cc(O)cc(O)c3c2=O)cc1`, in test [1], the Activity is 0.4. In test [2], the inhibition is below 5%. Further, the IC50 in test [3] turned out to be 5.62 µM.
With `CCN(CCCOc1ccc(-c2coc3cc(OCCCN(CC)Cc4ccccc4OC)cc(O)c3c2=O)cc1)Cc1ccccc1OC`, the Activity in test [1] is 0.49. The compound also gave an inhibition in test [2] of 12.5%. The half-maximal inhibitory concentration (IC50) in test [9] was found to be 0.16 µM; in [3], 0.21 µM.
